Measured values from ChEMBL document CHEMBL4393713, “Synthesis and biological evaluation of novel xanthine derivatives as potential apoptotic antitumor agents” (Eur J Med Chem, 2019).

Tests used:
PANC-1 [1] = assay: Induction of apoptosis in human PANC1 cells assessed as increase in caspase 3 level measured after 24 to 48 hrs relative to control; assay type: functional
Procedure, shortened: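 Active caspase-3 protein in treated Panc-1 cells quantified as pg/mL. Reported as fold increase over untreated control cells, with doxorubicin as the reference drug.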

[2] = Cytotoxicity against human MCF10A cells assessed as cell viability at 50 uM measured after 4 days by MTT assay relative to control; assay type: cell-based, MCF-10A; details: read-out: Activity
A549 = assay: Antiproliferative activity against human A549 cells assessed as inhibition of cell proliferation measured after 48 hrs by MTT assay; assay type: functional, cell-based; details: A549, 48 h
Procedure, shortened: (§1)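 Cells tested by MTT: pancreatic Panc-1, breast MCF-7, colon HT-29 and A-549. Doxorubicin run alongside as the reference compound.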

[3] = molecular target: Epidermal growth factor receptor (Homo sapiens, UniProt P00533); assay: Inhibition of human EGFR measured after 3 hrs by ELISA
Chain of Epidermal growth factor receptor (P00533 whole entry): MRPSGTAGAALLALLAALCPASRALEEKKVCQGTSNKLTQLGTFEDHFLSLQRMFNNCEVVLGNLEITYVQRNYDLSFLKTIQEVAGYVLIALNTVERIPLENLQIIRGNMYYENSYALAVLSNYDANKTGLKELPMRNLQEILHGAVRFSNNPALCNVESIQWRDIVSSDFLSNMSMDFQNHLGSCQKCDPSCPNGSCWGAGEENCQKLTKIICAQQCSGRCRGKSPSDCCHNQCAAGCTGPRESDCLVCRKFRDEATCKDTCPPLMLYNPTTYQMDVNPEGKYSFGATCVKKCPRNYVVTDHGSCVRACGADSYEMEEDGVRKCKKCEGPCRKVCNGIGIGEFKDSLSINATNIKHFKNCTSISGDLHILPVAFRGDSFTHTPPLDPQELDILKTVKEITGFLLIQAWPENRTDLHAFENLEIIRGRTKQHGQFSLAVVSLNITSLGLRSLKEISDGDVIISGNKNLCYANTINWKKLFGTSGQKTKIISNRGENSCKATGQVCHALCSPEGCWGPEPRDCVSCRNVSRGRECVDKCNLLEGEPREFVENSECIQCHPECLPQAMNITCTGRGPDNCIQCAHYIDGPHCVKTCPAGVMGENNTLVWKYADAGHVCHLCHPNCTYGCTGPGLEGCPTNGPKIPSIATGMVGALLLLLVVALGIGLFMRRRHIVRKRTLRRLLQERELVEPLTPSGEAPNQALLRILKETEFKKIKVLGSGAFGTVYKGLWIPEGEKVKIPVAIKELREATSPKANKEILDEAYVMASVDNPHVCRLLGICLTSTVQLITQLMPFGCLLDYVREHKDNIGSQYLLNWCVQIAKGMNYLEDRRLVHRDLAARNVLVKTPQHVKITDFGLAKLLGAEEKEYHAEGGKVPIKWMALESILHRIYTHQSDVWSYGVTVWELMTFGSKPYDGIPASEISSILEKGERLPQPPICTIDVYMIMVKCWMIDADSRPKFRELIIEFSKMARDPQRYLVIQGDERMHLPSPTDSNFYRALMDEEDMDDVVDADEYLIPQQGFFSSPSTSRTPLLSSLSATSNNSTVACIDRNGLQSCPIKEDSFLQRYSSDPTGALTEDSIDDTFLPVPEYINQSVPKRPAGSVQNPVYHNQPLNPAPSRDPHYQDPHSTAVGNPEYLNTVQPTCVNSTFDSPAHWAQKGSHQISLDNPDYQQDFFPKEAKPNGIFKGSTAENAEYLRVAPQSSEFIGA

HT-29 = assay: Antiproliferative activity against human HT-29 cells assessed as inhibition of cell proliferation measured after 48 hrs by MTT assay; assay type: functional, cell-based; details: HT-29, 48 h; procedure, shortened: as §1
PANC-1 [4] = assay: Antiproliferative activity against human PANC1 cells assessed as inhibition of cell proliferation measured after 48 hrs by MTT assay; assay type: functional, cell-based; details: PANC-1, 48 h; procedure, shortened: as §1
MCF7 = assay: Antiproliferative activity against human MCF7 cells assessed as inhibition of cell proliferation measured after 48 hrs by MTT assay; assay type: functional, cell-based; details: MCF7, 48 h; procedure, shortened: as §1
PANC-1 [5] = assay: Induction of apoptosis in human PANC1 cells assessed as downregulation of Bcl-2 expression level by Sybr-green dye based RT-PCR analysis relative to control; assay type: functional
PANC-1 [6] = assay: Induction of apoptosis in human PANC1 cells assessed as increase in BAX level by Sybr-green dye based RT-PCR analysis relative to control; assay type: functional
PANC-1 [7] = assay: Induction of apoptosis in human PANC1 cells assessed as increase in caspase 8 level measured after 24 to 48 hrs relative to control; assay type: functional
Procedure, shortened: (§2)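 Caspase-8, caspase-9 and cytochrome c levels in treated Panc-1 cells expressed as fold change relative to untreated control cells.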

PANC-1 [8] = assay: Induction of apoptosis in human PANC1 cells assessed as increase in cytochrome C level using TMB substrate measured after 24 hrs relative to control; assay type: functional; procedure, shortened: as §2
PANC-1 [9] = assay: Induction of apoptosis in human PANC1 cells assessed as increase in caspase 9 level measured after 24 to 48 hrs relative to control; assay type: functional; procedure, shortened: as §2
PANC-1 [10] = assay: Cell cycle arrest in human PANC1 cells assessed as accumulation at G2/M phase measured after 24 hrs by annexin v propidium iodide staining based flow cytometric analysis (reference value: 9.95 %); assay type: functional
PANC-1 [11] = assay: Cell cycle arrest in human PANC1 cells assessed as accumulation at G0/G1 phase measured after 24 hrs by annexin v propidium iodide staining based flow cytometric analysis (reference value: 53.64%); assay type: functional
PANC-1 [12] = assay: Induction of apoptosis in human PANC1 cells assessed as proportion of late apoptotic cells measured after 24 hrs by annexin v propidium iodide staining based flow cytometric analysis; assay type: functional
PANC-1 [13] = assay: Induction of apoptosis in human PANC1 cells assessed as proportion of necrotic cells measured after 24 hrs by annexin v propidium iodide staining based flow cytometric analysis; assay type: functional
PANC-1 [14] = assay: Cell cycle arrest in human PANC1 cells assessed as accumulation at pre G1 phase measured after 24 hrs by annexin v propidium iodide staining based flow cytometric analysis (reference value: 1.79%); assay type: functional
PANC-1 [15] = assay: Induction of apoptosis in human PANC1 cells assessed as proportion of early apoptotic cells measured after 24 hrs by annexin v propidium iodide staining based flow cytometric analysis; assay type: functional

Structure (SMILES) | IC50 (A549) [µM] | IC50 (HT-29) [µM] | IC50 (PANC-1 [4]) [µM] | IC50 (MCF7) [µM] | viability at 96 h, 50 µM [2] [%] | further results
Cn1c(=O)c2[nH]c(SC/C(=N/O)c3ccc(Br)cc3)nc2n(C)c1=O | 1.8 | 1.7 | 1.7 | 1.3 | > 90 | fold change (FC) (PANC-1 [1]): 5.91; IC50 [3]: 0.45 µM
COc1ccc(/C(CSc2nc3[nH]c(=O)n(C)c(=O)c3[nH]2)=N\O)cc1 | 1.5 | 1.7 | 1.91 | 1.8 | > 90 | fold change (FC) (PANC-1 [1]): 7.65; fold change (FC) (PANC-1 [5]): 0.3378; fold change (FC) (PANC-1 [6]): 8.9; IC50 [3]: 0.71 µM; fold change (FC) (PANC-1 [7]): 2.58; fold change (FC) (PANC-1 [8]): 11.43; fold change (FC) (PANC-1 [9]): 14.49
C/C(=N/O)c1ccc(NC(=O)CSc2nc3c([nH]2)c(=O)n(C)c(=O)n3C)cc1 | 6.6 | 3.1 | 4.6 | 5.3 | > 90 | –
Cn1c(=O)[nH]c2nc(SC/C(=N/O)c3ccccc3)[nH]c2c1=O | 5.6 | 2.1 | 3.6 | 4.3 | > 90 | –
Cn1c(=O)[nH]c2nc(SCC(=O)c3ccccc3)[nH]c2c1=O | 11.9 | 11.1 | 9.4 | 11.6 | > 90 | –
Cn1c(=O)c2[nH]c(SCC(=O)c3ccc(Cl)cc3)nc2n(C)c1=O | 8.4 | 9.9 | 7.2 | 8.4 | > 90 | –
COc1ccc(C(=O)CSc2nc3[nH]c(=O)n(C)c(=O)c3[nH]2)cc1 | 6.1 | 6.7 | 5.5 | 5.9 | > 90 | –
Cn1c(=O)c2[nH]c(SC/C(=N/O)c3ccc(Cl)cc3)nc2n(C)c1=O | 1.5 | 1.2 | 1.3 | 1 | > 90 | fold change (FC) (PANC-1 [1]): 4.11; IC50 [3]: 0.4 µM
Cn1c(=O)[nH]c2nc(SC/C(=N/O)c3ccc(Cl)cc3)[nH]c2c1=O | 1.89 | 1.8 | 1.7 | 1.4 | > 90 | fold change (FC) (PANC-1 [1]): 8.06; fold change (FC) (PANC-1 [5]): 0.239; Activity (PANC-1 [10]): 34.36%; fold change (FC) (PANC-1 [6]): 12.7; Activity (PANC-1 [11]): 35.08%; IC50 [3]: 0.82 µM; fold change (FC) (PANC-1 [7]): 3.47; fold change (FC) (PANC-1 [8]): 10.2; Activity (PANC-1 [12]): 8.86%; Activity (PANC-1 [13]): 2.37%; Activity (PANC-1 [14]): 17.34%; Activity (PANC-1 [15]): 6.11%; fold change (FC) (PANC-1 [9]): 15.68
Cn1c(=O)[nH]c2nc(SCC(=O)c3ccc(Cl)cc3)[nH]c2c1=O | 8.1 | 7.2 | 6.1 | 6.3 | > 90 | –
Cn1c(=O)c2[nH]c(SCC(=O)c3ccc(Br)cc3)nc2n(C)c1=O | 7.9 | 6.5 | 7.4 | 7.6 | > 90 | –
Cn1c(=O)[nH]c2nc(SCC(=O)c3ccc(Br)cc3)[nH]c2c1=O | 11.9 | 11.5 | 9.7 | 11.2 | > 90 | –
Cn1c(=O)[nH]c2nc(SC/C(=N/O)c3ccc(Br)cc3)[nH]c2c1=O | 2.1 | 2 | 2.1 | 1.7 | > 90 | fold change (FC) (PANC-1 [1]): 4.99; IC50 [3]: 2.88 µM
COc1cccc2c1C(=O)c1c(O)c3c(c(O)c1C2=O)C[C@@](O)(C(=O)CO)C[C@@H]3O[C@H]1C[C@H](N)[C@H](O)[C@H](C)O1 [DOXORUBICIN] | 1.21 | 1.01 | 1.41 | – | – | Activity (PANC-1 [14]): 22.17%

Further molecules by falling IC50 (A549), results first:

IC50 (A549) [µM] | IC50 (HT-29) [µM] | IC50 (PANC-1 [4]) [µM] | IC50 (MCF7) [µM] | Structure (SMILES) | viability at 96 h, 50 µM [2] [%] | further results
7.9 | 8.1 | 6.4 | 7.6 | COc1ccc(C(=O)CSc2nc3c([nH]2)c(=O)n(C)c(=O)n3C)cc1 | > 90 | –
7.7 | 6.9 | 5.9 | 6.1 | CC(=O)c1ccc(NC(=O)CSc2nc3[nH]c(=O)n(C)c(=O)c3[nH]2)cc1 | > 90 | –
7.3 | 6.2 | 7.7 | 9.1 | C/C(=N/O)c1ccc(NC(=O)CSc2nc3[nH]c(=O)n(C)c(=O)c3[nH]2)cc1 | > 90 | –
6.9 | 6.4 | 5.1 | 6.1 | CC(=O)c1ccc(NC(=O)CSc2nc3c([nH]2)c(=O)n(C)c(=O)n3C)cc1 | > 90 | –
6.7 | 5.9 | 4.9 | 5.1 | Cn1c(=O)c2[nH]c(SCC(=O)c3ccccc3)nc2n(C)c1=O | > 90 | –
6.1 | 6.7 | 5.5 | 5.9 | Cn1c(=O)c2[nH]c(SC/C(=N/O)c3ccccc3)nc2n(C)c1=O | > 90 | –
1.5 | 1.7 | 0.91 | 0.8 | COc1ccc(/C(CSc2nc3c([nH]2)c(=O)n(C)c(=O)n3C)=N\O)cc1 | > 90 | –
